Compound activity: PubChem, several laboratories
An excerpt weighted towards active compounds, which were near 6% of everything screened.
HUVEC prolif 384: blocks proliferation of human endothelial cells; HUVEC proliferation, CellTiter-Glo luminescence, 72 h; stronger effect = lower value; viability, % at 10 µM (by protocol); hit rate 1.1% among 86,000; AID 648;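 active = viability at or below 30%; inactive = viability above 30%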
Pyk2 oligo antag: Pyk2 (human) oligomerization antagonism; Q14289; Q293 cells, Pyk2 FERM NanoBiT luminescence; stronger effect = lower value; z-score (the deposit names both 25 µM and 10 µM); hit rate 0.83% among 99,000; AID 1347419;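 active = Z-score of -3 or lower, scaled per plate to the spread of control and sample wells; inactive = z-score above -3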;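 also: negative z-score means lost luminescence so less FERM oligomerization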
H69AR inhibit: blocks growth of human H69AR lung tumor cells. H69AR lung tumor viability, ATP luminescence, 72 h; stronger effect = lower value. viability, % at 10 µM. hit rate 6% among 85,000;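 active = viability at or below 40%; inactive = viability above 40%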;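 also: multidrug resistant small cell line overexpressing MRP-1 efflux transporter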
Fibroblast inh: blocks proliferation of human lung fibroblasts; LL 47 human lung fibroblast viability, ATP luminescence; stronger effect = lower value; AID 719; viability, % at 10 µM; hit rate 1.1% among 85,000;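 active = viability at or below 50% in the single dose screen; inactive = viability above 50%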;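 also: compound exposure lasted 72 h before the ATP readout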
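Times – overnight cell rest, 72 h compound treatment at 37 °C · Test system – human lung fibroblast line LL 47, low passage · Amount – 1,150 cells in each well · Controls – cell-only wells, no compound · Doses – 0.1% DMSO in all compound wells · Measured by – CellTiter-Glo luminescence · Buffer or medium – IMEM plus 15% FBS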
Jurkat tox 60K: cytotoxicity toward Jurkat cells | AID 463 | hit rate 1.2% among 56,000 | inhibition, % at 4 µM | Jurkat E6.1 viability, ATP luminescence, 48 h;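 active = inhibition above the mean inhibition of all tested compounds plus 3 SD, cut at about 28% in these data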
F-actin modifier: modifiers of cytoskeleton assembly. AID 836. hit rate 0.18% among 91,000. HUVEC TNFa F-actin phalloidin imaging, high content. inhibition, % at 2 µM;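 active = inhibition above the batch mean plus 3 SD and confirmed as a hit by visual image inspection, cut at about 30% in these data, passing the limit was not always enough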
Hits are given with their value; . = inactive; / = not tested or not shown.

SMILES | HUVEC prolif 384 | Pyk2 oligo antag | H69AR inhibit | Fibroblast inh | Jurkat tox 60K | F-actin modifier
Cc1ccc(N=Nc2c(N)[nH]n3c(=O)c4c(nc23)CCCC4)cc1 | / | / | / | / | / | .
Cc1nn(-c2ccccc2)c(C)c1/C=N\NS(=O)(=O)c1ccc(Cl)cc1 | / | . | / | / | / | .
COCCn1c(C)cc(C(=O)CSc2nc3ccccc3o2)c1C | 25.4 | . | . | . | . | .
O=S1(=O)N=C(SCCO)c2ccccc21 | . | . | . | . | . | /
COCc1cc(=O)[nH]c(Nc2nc(C)c3ccccc3n2)n1 | . | . | 26.6 | 48.2 | / | .
COc1nc(OC)nc(N2CCC(C(=O)NCC3CCCCC3)CC2)n1 | . | . | 30.8 | . | . | .
CSc1nnc(-c2sccc2OCc2ccc(C)cc2)n1C | / | . | / | / | / | .
Cc1cccc(Nc2ncc3c(n2)CC(c2ccco2)CC3=O)c1 (centres undefined) | . | . | 30 | . | . | .
O=C(OCC(=O)c1c[nH]c2ccccc12)c1ccco1 | . | . | . | . | . | .
C(=C\c1ccccc1)/CSc1nnc(-c2ccccn2)n1Cc1ccco1 | . | . | 19 | 43 | 86 | .
COc1ccc(S(=O)(=O)N(CC(=O)N/N=C/c2cccs2)c2cc(C)cc(C)c2)cc1OC | / | -3 | / | / | / | .
CCOC(=O)C(C)Sc1nc2c(cnn2-c2ccc(C)cc2)c(=O)[nH]1 (centres undefined) | . | . | 19 | . | 50 | .
CCCCCCCCCC(=O)N/N=C/c1ccc(C)s1 | / | . | / | / | / | .
O=C(Cc1ncc(C(F)(F)F)cc1Cl)N1CCN(c2ccc(F)cc2)CC1 | / | . | / | / | / | .
FC(F)Sc1ccc(NC(=S)NC2CCCCC2)cc1 | . | . | 18.4 | . | / | .
CCOC(=O)c1csc(NC(=O)CSc2nnnn2CC)n1 | . | . | . | . | . | .
CCN(CC)c1ccc(NC(=O)c2cccnc2)c(C)c1 | . | . | 39.7 | . | / | .
Cc1ccc2c(C)nc(Nc3nc(CSc4nnnn4-c4ccccc4)cc(=O)[nH]3)nc2c1 | . | . | 34.7 | . | . | /
O=C(O)CCC(=O)Nc1ccc(OCC(=O)O)cc1 | . | . | . | . | / | .
CCn1c(SCC(N)=O)nnc1-c1ccc(S(=O)(=O)N2CCN(C)CC2)cc1 | . | . | . | . | . | .
COc1cccc(NC(=O)Nc2nnc(-c3ccccc3SCc3ccccc3)s2)c1 | . | . | 17 | . | / | .
O=C(NCc1ccco1)C(c1ccco1)N(Cc1cccs1)C(=O)Cn1nnc2ccccc21 (centres undefined) | . | -3.82 | . | . | / | .
N#CC1=C(N)C(C#N)(C#N)C(c2ccncc2)C2CN(C(=O)OCc3ccccc3)CC=C12 (centres undefined) | . | . | 7.7 | . | / | .
Cc1c(N(C)C)nc2ccccc2c1N | / | . | / | / | . | .
COc1ccc(CNCc2cc3c(C(C)(C)C)nn(-c4ccccc4)c3[nH]c2=O)cc1 | . | . | 24.1 | . | / | .
SMILES | HUVEC prolif 384 | Pyk2 oligo antag | H69AR inhibit | Fibroblast inh | Jurkat tox 60K | F-actin modifier
O=C(Nc1ccc(OC(F)F)cc1)Nc1cccc(C(F)(F)F)c1 | . | . | 3.7 | 38 | / | .
CCOCCn1c(N2CCN(c3ccccc3)CC2)nc2c1c(=O)n(C)c(=O)n2C | . | . | . | . | / | /
COc1cc(C(=O)Nc2ccncc2)cc(OC)c1OC | . | . | . | . | . | .
CCc1ccc(NC(=O)c2cccnc2)cc1 | . | . | . | . | . | .
CCCCn1c(-c2ccsc2)nc2c1c(=O)[nH]c(=O)n2CCC | . | . | . | . | . | .
Clc1ccc(-n2ncc3c(NCc4cccs4)ncnc32)cc1 | . | . | . | 34 | / | /
Cc1ccc(NC(=O)/C(=C/c2cccc([N+](=O)[O-])c2)NC(=O)C2CCCCC2)c(C)c1 | . | . | 27 | 9.6 | / | .
CCn1c(SCc2nnc(-c3ccccc3)o2)nnc1-c1ccc(S(=O)(=O)N2CCCC2)cc1 | . | . | . | . | . | .
Cc1ccc(C)n1-c1sc2c(c1C#N)CCC(C)C2 (centres undefined) | / | . | / | / | / | .
CC(NC(=O)c1cccs1)C(c1cccs1)N1CCOCC1 (centres undefined) | . | . | . | . | . | .
Cc1ccc(CNC(=O)c2oc3ccc(S(=O)(=O)N4CCOCC4)cc3c2C)cc1 | . | . | 31 | . | / | .
CCOC(=O)c1c(C(C)(C)C)oc2ccc(O)cc12 | . | . | 29.9 | . | / | .
CCOC(=O)c1cccc(NC(=O)Nc2cc(OC)ccc2OC)c1 | . | -3.4 | . | . | . | .
